Laboratory results from ChEMBL document CHEMBL4130535, “Aquilanols A and B, Macrocyclic Humulene-Type Sesquiterpenoids from the Agarwood of Aquilaria malaccensis” (2017).

Key:
Klebsiella pneumoniae = assay: Antibacterial activity against Klebsiella pneumoniae ATCC 10031 after 24 hrs; format: functional; settings: ATCC 10031, 24 h
In short: (§1)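 MIC determination, following a previously reported method, against the listed Gram-positive and Gram-negative ATCC strains.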

Trichophyton rubrum = assay: Antifungal activity against Trichophyton rubrum NBRC 9185 after 48 to 72 hrs; format: functional
In short: (§2)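 MIC determination, following a previously reported method, against the listed fungal strains, with amphotericin B as the positive control.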

Candida albicans = assay: Antifungal activity against Candida albicans ATCC 10231 after 48 to 72 hrs; format: functional; in short: as §2
[1] = system: Trichophyton mentagrophytes; assay: Antifungal activity against Trichophyton mentagrophytes IFM 40996 after 48 to 72 hrs; format: functional; in short: as §2
Escherichia coli = assay: Antibacterial activity against Escherichia coli ATCC 25922 after 24 hrs; format: functional; settings: ATCC 25922, 24 h; in short: as §1
Enterococcus faecalis = assay: Antibacterial activity against Enterococcus faecalis ATCC 19433 after 24 hrs; format: functional; settings: ATCC 19433, 24 h; in short: as §1
Enterococcus faecium = assay: Antibacterial activity against Enterococcus faecium ATCC 19434 after 24 hrs; format: functional; settings: ATCC 19434, 24 h; in short: as §1
Staphylococcus aureus = assay: Antibacterial activity against Staphylococcus aureus ATCC 25923 after 24 hrs; format: functional; settings: ATCC 25923, 24 h; in short: as §1
Aspergillus fumigatus = assay: Antifungal activity against Aspergillus fumigatus HIC 6094 after 48 to 72 hrs; format: functional; in short: as §2
Salmonella typhimurium = assay: Antibacterial activity against Salmonella enterica ATCC 14028 after 24 hrs; format: functional, Salmonella enterica subsp. enterica serovar Typhimurium; settings: ATCC 14028, 24 h; in short: as §1

Measured: MIC

C=C1[C@@H](O)[C@]23CC[C@H](C)[C@@H]2C[C@@]1(O)C(=O)C=C3C
430 to 580 µM: all assays above

C/C1=C/CC/C(CO)=C/CC(C)(C)/C=C/C1
430 to 580 µM: all assays above

C[C@H]1CC=C2[C@H]1C[C@]1(O)C(=O)C[C@@]2(C)[C@]1(C)CO
430 to 580 µM: all assays above

CC1(C)/C=C/C[C@@]2(C)OC/C(=C\C1)CC[C@@H]2O
430 to 580 µM: all assays above

C=C1C2C[C@H]3[C@@H](C)CC[C@@]3(C(C)=CC2=O)[C@@H]1O
430 to 580 µM: all assays above

COC(=O)[C@H]1C[C@]23CC[C@H](C)[C@@H]2C[C@@]1(O)C(=O)C=C3C
430 to 580 µM: all assays above

C[C@H]1CC=C2[C@H]1C[C@]1(O)C(=O)C[C@@]2(C)[C@]1(C)C=O
430 to 580 µM: all assays above

COC(=O)[C@@]1(C)[C@]2(C)CC(=O)[C@@]1(O)CC1=C2C(=O)C[C@@H]1C
430 to 580 µM: all assays above

CC1(C)C/C=C2/CCC(O)C(C)(CC3OC31)OC2 (racemic)
430 to 580 µM: all assays above
